Measurements pooled from the literature.
Lines come from different studies, so protocols differ.
gag-pol reverse transcriptase: Gag-Pol polyprotein, reverse transcriptase (gag-pol, Human immunodeficiency virus type 1 group M subtype B, UniProt P04585)
gag-pol protease: Gag-Pol polyprotein, protease (gag-pol, Human immunodeficiency virus type 1 group M subtype B, UniProt P04585)

| SMILES | target | effect on | action | technique | measurement | result |
| --- | --- | --- | --- | --- | --- | --- |
| CC(=O)c1cc2c(-c3ccc(N(C)C)cc3)c3c(nc2[nH]1)-c1ccccc1C3=O | gag-pol reverse transcriptase | enzyme activity | inhibitor | FRET | IC50 | > 10 µM |
| C=CCCCOc1ccc(C[C@H](NC(=O)c2cccc(O)c2CCC=C)[C@H](O)CN(CC(C)C)S(=O)(=O)c2ccc(OC)cc2)cc1 | gag-pol protease | enzyme activity | inhibitor | – | Ki | 45 nM |
| CCCc1c2c(nc3c1c(C#N)cn3C1CCCCC1)CCC2=O | gag-pol reverse transcriptase | enzyme activity | inhibitor | FRET | IC50 | > 100 µM |
| Oc1cc2c(cc1O)C(c1ccccc1)CNCC2 (racemic) | Gag-Pol polyprotein, integrase (gag-pol, Human immunodeficiency virus type 1 group M subtype B, UniProt P04585) | enzyme activity | inhibitor | – | IC50 | > 25 µM |
| C=CCn1cc(C#N)c2cc(C#N)cnc21 | gag-pol reverse transcriptase | enzyme activity | inhibitor | FRET | IC50 | > 100 µM |
| CC(C)CN(C[C@@H](O)[C@H](Cc1ccccc1)NC(=O)O[C@H]1CCO[C@H]2OCC[C@H]21)S(=O)(=O)c1ccc(B(O)O)cc1 | gag-pol protease | enzyme activity | inhibitor | – | Ki | 0.0021 nM |
| C=CCCCCOc1ccc(C[C@H](NC(=O)c2cccc(O)c2CCC=C)[C@H](O)CN(CC(C)C)S(=O)(=O)c2ccc(OC)cc2)cc1 | gag-pol protease | enzyme activity | inhibitor | – | Ki | 30 nM |
| CC(C)[C@H](NC(=O)[C@H](CCCNC(=N)N)NC(=O)[C@H](CO)NC(=O)[C@@H](N)Cc1c[nH]c2ccccc12)C(=O)NCC(=O)N[C@@H](Cc1ccc(O)cc1)C(=O)N[C@@H](Cc1c[nH]c2ccccc12)C(N)=O | gag-pol protease | binding | – | SPR | Kd | 44.6 µM |
| CC(C)(C)n1cc(C#N)c2cc(C=O)cnc21 | gag-pol reverse transcriptase | enzyme activity | inhibitor | FRET | IC50 | > 10 µM |
| CC(C)C[C@H]1C(OC(C)(C)C)=CC(=O)N1[C@H]1CCN(C2=CC(=O)NC2Cc2ccccc2)C1 (stereo partly shown) | gag-pol protease | enzyme activity | inhibitor | fluorescence | IC50 | 516 µM |
| COc1ccc(S(=O)(=O)N(CC(C)C)C[C@@H](O)[C@@H]2Cc3ccc(cc3)OCCCC=CCCc3c(O)cccc3C(=O)N2)cc1 | gag-pol protease | enzyme activity | inhibitor | – | Ki | 10 nM |
| Cc1cn([C@H]2C[C@H](N=[N+]=[N-])[C@@H](CO[P@](=O)(O)O[P@](=O)(O)OP(=O)(O)O)O2)c(=O)[nH]c1=O | gag-pol reverse transcriptase | enzyme activity | inhibitor | – | IC50 | 0.185 µM |
| CC[C@H](C)[C@H]1C(OC(C)(C)C)=CC(=O)N1[C@H]1CCN(C2=CC(=O)N([C@H]3CCN(C4=CC(=O)N[C@H]4CC(C)C)C3)[C@H]2C)C1 | gag-pol protease | enzyme activity | inhibitor | fluorescence | IC50 | 111 µM |
